Experimental findings from article PMC4629064 (Acta Pharmaceutica Sinica. B, 2014) are described below.

Series [1] can be described thus: Solubility of BA and BA–PC in water or octanol. The series is classed as physicochemical. Particulars: octanol, 37 °C, organic solvent or mixture, thermodynamic from solid.
Series [2] in a line: Oral bioavailability of BA–PC–SMEDDS and BA suspensions. Particulars: both, Sprague-Dawley, rat, in vivo, 75 mg.
Series [3] deals with intestine segments (duodenum and jejunum, ileum, colon). In words: In situ single-pass intestinal perfusion. The series is classed as in vivo, Sprague-Dawley rats. Particulars: rat SPIP, 750 μg/mL BA in KR buffer pH 6.0, mean±SD, n=6.
Series [4] in a line: Dispersible uniformity and stability in water. The series is classed as physicochemical. Particulars: dispersed in water, 37 °C. Put shortly:
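Free test compound dispersed in water by simple agitation, alongside its phospholipid complex and complex-loaded self-microemulsifying formulation (drug:phospholipid molar ratios 1:1, 1:1.5, 1:2). Samples held at 37 °C in a water bath. Drug in the upper solution quantified by UV spectrophotometry at 316 nm at 0, 4, 8, 12 and 24 h. Bottles inspected visually for bottom precipitate.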

Another series relates to Caco-2 cells. In words: Caco-2 cell permeation study. The following applies: apical to basolateral, 187.5 μg/mL of BA, pH 6.8, 37 °C; mean±SD, n=3. The series is classed as in vitro ADME.
Series [5] is described as follows: Caco-2 cell permeation study. The series is classed as in vitro ADME. Particulars: human, Caco-2, pH 6.8.

≈ marks a conversion by molar mass, not a printed value. Where “and” joins values, the source holds several entries; their conditions need not be identical. Identical values can stand only once.

On to `O=C(O)[C@H]1O[C@@H](Oc2cc3oc(-c4ccccc4)cc(=O)c3c(O)c2O)[C@H](O)[C@@H](O)[C@@H]1O` [BA, 5,6-dihydroxy-4-oxygen-2-phenyl-4H-1-benzopyran-7-β-D-glucopyranoseacid], for which the solubility at 48 h in series [1] came out at 136 ± 12 µg/mL (≈ 305 µM). For the same compound, in series [2], the AUC turned out to be 7610 ± 1580 ng·h/mL, the peak level (Cmax) was 1840 ± 470 ng/mL and the Tmax worked out at 1.5 h. Further, in series [3] (colon), the “Peff, Colon” value was 0.506±0.088 ×10^−4, cm/s. The “Peff, Duodenum+jejunum” value in series [3] (duodenum+jejunum) is 0.139±0.035 ^⁎ ×10^−4, cm/s. The “Peff, Ileum” value in series [3] (ileum) is on record as 0.252±0.081 ^⁎ ×10^−4, cm/s. The “Precipitate at the bottom of the bottles (visual)” value in series [4] is “precipitates”. In series [4] (initially), the “Concentration of BA in the upper solution, initially” value is recorded as “nearly zero”. For the same compound, in the series with Caco-2 cells, the “Papp through Caco-2 monolayer” value is 0.037 ×10^−6, cm/s and 0.037±0.012 ×10^−6, cm/s. Also, in series [5], the apparent permeability from apical to basolateral (Papp A→B) at 180 min, 187.5 μg/mL turned out to be 0.119 ± 0.092 ×10⁻⁶ cm/s; the Papp B→A at 180 min, 187.5 μg/mL came out at 0.365 ± 0.096 ×10⁻⁶ cm/s; the efflux ratio at 180 min, 187.5 μg/mL worked out at 3.07.

One may read the solubility as the dissolved amount per volume that the medium holds. One may read the AUC as concentration integrated over time. A higher AUC goes with high exposure. As a reminder, the Cmax is the highest concentration seen after dosing. By Tmax is commonly meant the time from dosing to the highest level. The term Papp A→B denotes the apparent permeability from the apical to the basolateral side of a cell layer. A high value points to fast passage. The term Papp B→A denotes how fast a substance crosses the layer from the basolateral side. In general, efflux ratio refers to the permeability from basolateral to apical divided by that in the opposite direction, in the common usage.
